According to ChEMBL document CHEMBL1629431, “Synthesis and antitumor activity of some 2, 3-disubstituted quinazolin-4(3H)-ones and 4, 6- disubstituted- 1, 2, 3, 4-tetrahydroquinazolin-2H-ones” (2010):

Legend:
Type in all cases: functional
CCRF-CEM = test: Growth inhibition of human CCRF-CEM cells at 10 uM after 48 hrs by coulter counter method; conditions: read-out: GI
How it was run: (§1)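 Single high-dose NCI 60-cell-line panel screen across nine tumor subpanels. Test solutions (0.2 mL) were added in duplicate to wells holding 1.8 mL of culture at 6 × 10⁴ cells/mL. Controls got PBS and DMSO at identical dilutions. Incubation was 48 h at 37 °C in humidified 5% CO₂. Cells were diluted 10-fold in saline, Coulter-counted and dilution-corrected. Results were expressed as percent growth inhibition versus control.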

HL-60(TB) = test: Growth inhibition of human HL-60(TB) cells at 10 uM after 48 hrs by coulter counter method; conditions: HL-60, 48 h, read-out: GI
How it was run: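 Part of the NCI 60-cell-line single-high-dose panel. Cells were seeded at 6 × 10⁴ cells/mL with test solution in duplicate wells, alongside PBS/DMSO controls at identical dilutions. Plates were held 48 h at 37 °C in a humidified 5% CO₂ incubator. Cells were then diluted 10-fold in saline and counted by Coulter counter, with counts corrected for dilution. Results are percent growth of treated cells, reported as GI %.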

K562 = test: Growth inhibition of human K562 cells at 10 uM after 48 hrs by coulter counter method; conditions: K562, 48 h, read-out: GI; how it was run: as §1
A549 = test: Growth inhibition of human A549 cells at 10 uM after 48 hrs by coulter counter method; conditions: A549, 48 h, read-out: GI; how it was run: as §1
HOP-92 = test: Growth inhibition of human HOP92 cells at 10 uM after 48 hrs by coulter counter method; conditions: HOP-92, 48 h, read-out: GI; how it was run: as §1
NCI-H226 = test: Growth inhibition of human NCI-H226 cells at 10 uM after 48 hrs by coulter counter method; conditions: NCI-H226, 48 h, read-out: GI; how it was run: as §1
NCI-H23 = test: Growth inhibition of human NCI-H23 cells at 10 uM after 48 hrs by coulter counter method; conditions: NCI-H23, 48 h, read-out: GI; how it was run: as §1
NCI-H522 = test: Growth inhibition of human NCI-H522 cells at 10 uM after 48 hrs by coulter counter method; conditions: NCI-H522, 48 h, read-out: GI; how it was run: as §1
COLO 205 = test: Growth inhibition of human COLO205 cells at 10 uM after 48 hrs by coulter counter method; conditions: COLO 205, 48 h, read-out: GI; how it was run: as §1
HCT-116 = test: Growth inhibition of human HCT116 cells at 10 uM after 48 hrs by coulter counter method; conditions: HCT-116, 48 h, read-out: GI; how it was run: as §1
HT-29 = test: Growth inhibition of human HT-29 cells at 10 uM after 48 hrs by coulter counter method; conditions: HT-29, 48 h, read-out: GI; how it was run: as §1
KM12 = test: Growth inhibition of human KM12 cells at 10 uM after 48 hrs by coulter counter method; conditions: KM12, 48 h, read-out: GI; how it was run: as §1
SF-268 = test: Growth inhibition of human SF268 cells at 10 uM after 48 hrs by coulter counter method; conditions: SF-268, 48 h, read-out: GI; how it was run: as §1
SF-539 = test: Growth inhibition of human SF539 cells at 10 uM after 48 hrs by coulter counter method; conditions: SF-539, 48 h, read-out: GI; how it was run: as §1
SNB-75 = test: Growth inhibition of human SNB75 cells at 10 uM after 48 hrs by coulter counter method; conditions: SNB-75, 48 h, read-out: GI; how it was run: as §1
U-251 = test: Growth inhibition of human U251 cells at 10 uM after 48 hrs by coulter counter method; conditions: U-251, 48 h, read-out: GI; how it was run: as §1
M14 = test: Growth inhibition of human M14 cells at 10 uM after 48 hrs by coulter counter method; conditions: M14, 48 h, read-out: GI; how it was run: as §1
SK-MEL-2 = test: Growth inhibition of human SK-MEL-2 cells at 10 uM after 48 hrs by coulter counter method; conditions: SK-MEL-2, 48 h, read-out: GI; how it was run: as §1
SK-MEL-28 = test: Growth inhibition of human SK-MEL-28 cells at 10 uM after 48 hrs by coulter counter method; conditions: SK-MEL-28, 48 h, read-out: GI; how it was run: as §1
UACC-62 = test: Growth inhibition of human UACC62 cells at 10 uM after 48 hrs by coulter counter method; conditions: UACC-62, 48 h, read-out: GI; how it was run: as §1
OVCAR-4 = test: Growth inhibition of human OVCAR4 cells at 10 uM after 48 hrs by coulter counter method; conditions: OVCAR-4, 48 h, read-out: GI; how it was run: as §1
OVCAR-8 = test: Growth inhibition of human OVCAR8 cells at 10 uM after 48 hrs by coulter counter method; conditions: OVCAR-8, 48 h, read-out: GI; how it was run: as §1
SK-OV-3 = test: Growth inhibition of human SKOV3 cells at 10 uM after 48 hrs by coulter counter method; conditions: SK-OV-3, 48 h, read-out: GI; how it was run: as §1
786-0 = test: Growth inhibition of human 786-0 cells at 10 uM after 48 hrs by coulter counter method; conditions: 786-0, 48 h, read-out: GI; how it was run: as §1
CAKI-1 = test: Growth inhibition of human Caki1 cells at 10 uM after 48 hrs by coulter counter method; conditions: CAKI-1, 48 h, read-out: GI; how it was run: as §1
SN12C = test: Growth inhibition of human SN12C cells at 10 uM after 48 hrs by coulter counter method; conditions: read-out: GI; how it was run: as §1
UO-31 = test: Growth inhibition of human UO31 cells at 10 uM after 48 hrs by coulter counter method; conditions: UO-31, 48 h, read-out: GI; how it was run: as §1
PC-3 = test: Growth inhibition of human PC3 cells at 10 uM after 48 hrs by coulter counter method; conditions: PC-3, 48 h, read-out: GI; how it was run: as §1
MCF7 = test: Growth inhibition of human MCF7 cells at 10 uM after 48 hrs by coulter counter method; conditions: MCF7, 48 h, read-out: GI; how it was run: as §1
MDA-MB-231 = test: Growth inhibition of human MDA-MB-231 cells at 10 uM after 48 hrs by coulter counter method; conditions: MDA-MB-231, 48 h, read-out: GI; how it was run: as §1
[1] = Growth inhibition of human Hs 578T cells at 10 uM after 48 hrs by coulter counter method; conditions: read-out: GI; how it was run: as §1
BT-549 = test: Growth inhibition of human BT549 cells at 10 uM after 48 hrs by coulter counter method; conditions: BT-549, 48 h, read-out: GI; how it was run: as §1
T47D = test: Growth inhibition of human T47D cells at 10 uM after 48 hrs by coulter counter method; conditions: read-out: GI; how it was run: as §1
MDA-MB-468 = test: Growth inhibition of human MDA-MB-468 cells at 10 uM after 48 hrs by coulter counter method; conditions: MDA-MB-468, 48 h, read-out: GI; how it was run: as §1
MOLT-4 = test: Growth inhibition of human MOLT4 cells at 10 uM after 48 hrs by coulter counter method; conditions: MOLT-4, 48 h, read-out: GI; how it was run: as §1
IGROV-1 = test: Growth inhibition of human IGROV1 cells at 10 uM after 48 hrs by coulter counter method; conditions: IGROV-1, 48 h, read-out: GI; how it was run: as §1

| SMILES | inhibition of growth at 10 µM (HL-60(TB)) | inhibition of growth at 10 µM (K562) | inhibition of growth at 10 µM (A549) | inhibition of growth at 10 µM (NCI-H226) | inhibition of growth at 10 µM (NCI-H23) | inhibition of growth at 10 µM (NCI-H522) | inhibition of growth at 10 µM (HCT-116) | inhibition of growth at 10 µM (HT-29) | inhibition of growth at 10 µM (KM12) | inhibition of growth at 10 µM (SF-268) | inhibition of growth at 10 µM (SF-539) | inhibition of growth at 10 µM (SNB-75) | inhibition of growth at 10 µM (U-251) | inhibition of growth at 10 µM (M14) | inhibition of growth at 10 µM (SK-MEL-2) | inhibition of growth at 10 µM (SK-MEL-28) | inhibition of growth at 10 µM (UACC-62) | inhibition of growth at 10 µM (OVCAR-4) | inhibition of growth at 10 µM (OVCAR-8) | inhibition of growth at 10 µM (SK-OV-3) | also measured |
| --- | --- | --- | --- | --- | --- | --- | --- | --- | --- | --- | --- | --- | --- | --- | --- | --- | --- | --- | --- | --- | --- |
| CCn1c(-n2ccnc2)nc2ccccc2c1=O | 30% | 37.9% | 30% | 30% | 30% | 30% | 30% | 30% | 30% | 30% | 30% | 30% | 30% | 30% | 30% | 30% | 30% | 30% | 30% | 30% | inhibition of growth at 10 µM (CCRF-CEM): 30%; inhibition of growth at 10 µM (HOP-92): 30%; inhibition of growth at 10 µM (COLO 205): 30%; inhibition of growth at 10 µM (786-0): 30%; inhibition of growth at 10 µM (CAKI-1): 46.3%; inhibition of growth at 10 µM (SN12C): 30%; inhibition of growth at 10 µM (UO-31): 30%; inhibition of growth at 10 µM (PC-3): 30%; inhibition of growth at 10 µM (MCF7): 30%; inhibition of growth at 10 µM (MDA-MB-231): 30%; inhibition of growth at 10 µM [1]: 30%; inhibition of growth at 10 µM (BT-549): 30%; inhibition of growth at 10 µM (T47D): 30%; inhibition of growth at 10 µM (MDA-MB-468): 30% |
| O=c1c2ccccc2nc(-n2ccnc2)n1-c1ccccc1 | 30% | 30% | 30% | 30% | 30% | 30% | 30% | 30% | 30% | 30% | 30% | 30% | 30% | 30% | 30% | 30% | 30% | 30% | 30% | 30% | inhibition of growth at 10 µM (CCRF-CEM): 30%; inhibition of growth at 10 µM (MOLT-4): 30%; inhibition of growth at 10 µM (HOP-92): 76.6%; inhibition of growth at 10 µM (786-0): 30%; inhibition of growth at 10 µM (CAKI-1): 30%; inhibition of growth at 10 µM (SN12C): 30%; inhibition of growth at 10 µM (UO-31): 30%; inhibition of growth at 10 µM (PC-3): 30%; inhibition of growth at 10 µM (MCF7): 30%; inhibition of growth at 10 µM (MDA-MB-231): 30%; inhibition of growth at 10 µM [1]: 30%; inhibition of growth at 10 µM (BT-549): 30%; inhibition of growth at 10 µM (T47D): 30%; inhibition of growth at 10 µM (MDA-MB-468): 30% |
| O=c1c2ccccc2nc(-n2ccnc2)n1-c1ccc(Cl)cc1 | 30% | 37.1% | 30% | 30% | 30% | 30% | 30% | 30% | 30% | 30% | 30% | 30% | 30% | 30% | 30% | 30% | 30% | 30% | 30% | 30% | inhibition of growth at 10 µM (MOLT-4): 47.7%; inhibition of growth at 10 µM (HOP-92): 30%; inhibition of growth at 10 µM (COLO 205): 30%; inhibition of growth at 10 µM (IGROV-1): 30%; inhibition of growth at 10 µM (786-0): 30%; inhibition of growth at 10 µM (CAKI-1): 30%; inhibition of growth at 10 µM (SN12C): 30%; inhibition of growth at 10 µM (UO-31): 30%; inhibition of growth at 10 µM (PC-3): 40.3%; inhibition of growth at 10 µM (MCF7): 30%; inhibition of growth at 10 µM (MDA-MB-231): 30%; inhibition of growth at 10 µM [1]: 30%; inhibition of growth at 10 µM (BT-549): 30%; inhibition of growth at 10 µM (T47D): 39%; inhibition of growth at 10 µM (MDA-MB-468): 30% |
| COc1ccc(-n2c(-n3ccnc3)nc3ccccc3c2=O)cc1 | 30% | 30.8% | 30% | 30% | 30% | 30% | 30% | 30% | 30% | 30% | 30% | 30% | 30% | 30% | 30% | 30% | 30% | 30% | 30% | 30% | inhibition of growth at 10 µM (CCRF-CEM): 30%; inhibition of growth at 10 µM (COLO 205): 30%; inhibition of growth at 10 µM (IGROV-1): 30%; inhibition of growth at 10 µM (786-0): 30%; inhibition of growth at 10 µM (CAKI-1): 30%; inhibition of growth at 10 µM (SN12C): 30%; inhibition of growth at 10 µM (UO-31): 30%; inhibition of growth at 10 µM (PC-3): 30%; inhibition of growth at 10 µM (MCF7): 30%; inhibition of growth at 10 µM (MDA-MB-231): 30%; inhibition of growth at 10 µM [1]: 30%; inhibition of growth at 10 µM (BT-549): 30%; inhibition of growth at 10 µM (T47D): 30%; inhibition of growth at 10 µM (MDA-MB-468): 30% |
